Compounds with a hit are over-represented: about 1.4% of the library has one in this group of screens.
ZTA counter – ZTA (EBV) inhibition in EBNA-1 counter-screen. P03206. ZTA-DNA binding, fluorescence polarization. inhibition, % at 11 µM. hit rate 0.15% among 320,000. AID 2234; in the data active = inhibition above about 33%
Target sequence (P03206 whole entry, looked up): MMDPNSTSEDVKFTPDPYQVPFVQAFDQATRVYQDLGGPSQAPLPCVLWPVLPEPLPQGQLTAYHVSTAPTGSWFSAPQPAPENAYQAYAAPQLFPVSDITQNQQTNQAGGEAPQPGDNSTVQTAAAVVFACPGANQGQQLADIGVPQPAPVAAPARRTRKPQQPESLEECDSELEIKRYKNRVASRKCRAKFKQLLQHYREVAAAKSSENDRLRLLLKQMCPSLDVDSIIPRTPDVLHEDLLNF
UBC9 SUMO inh – SUMOylation inhibition | hit rate 0.36% among 290,000 | inhibition, % at 35 µM | HTRF SUMOylation assay, SAE1/SAE2 + UBC9, in vitro | P63279; in the data active = inhibition above about 50%, passing the limit was not always enough
Target sequence (P63279 whole entry, looked up): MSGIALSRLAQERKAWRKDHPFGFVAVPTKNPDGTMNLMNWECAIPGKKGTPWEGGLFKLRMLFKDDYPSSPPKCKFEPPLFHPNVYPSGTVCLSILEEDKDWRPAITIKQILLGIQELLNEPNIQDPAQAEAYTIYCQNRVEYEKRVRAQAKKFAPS
HCV core dimer – blocks dimerization of HCV core protein; TR-FRET GST/Flag-core106 dimerization, 1536-well; inhibition, % at 5 µM; hit rate 0.33% among 300,000; AID 1899;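 active = inhibition above the mean of all tested compounds plus 3 SD, set per screening campaign, cut at about 45% in these data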
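assay system = GST-tagged and Flag-tagged HCV core protein residues 1-106 | controls = unlabelled core106 and no-GST-core106 wells | incubation = compound-protein-antibody incubation 4 h at 22.5 °C | probe or stimulus = Eu donor and XL665 acceptor anti-tag antibodies | read-out = % inhibition based on acceptor/donor emission ratio | signal = TR-FRET 671 and 617 nm emission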
HCV NS3 hel inh – inhibitors of Hepatitis C virus NS3 helicase. NS3 helicase DNA unwinding, Cy5 molecular beacon fluorescence. AID 1800. inhibition, % at 10.9 µM. hit rate 0.56% among 290,000;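 active = inhibition above the mean of all tested compounds plus 3 SD, set per campaign, cut at about 35% in these data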
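Test system: hepatitis C virus NS3 helicase domain fragment enzyme. Also added: annealed dual-labelled DNA beacon duplex, ATP-started. Timing: 60 min unwinding reaction at 25 °C after ATP addition. Technique: Cy5 fluorescence. Measure: % inhibition of unwinding.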
EBNA-1 inh – blocks EBNA-1 binding to DNA; EBNA-1 DNA binding, fluorescence polarization; AID 1950; hit rate 0.34% among 300,000; inhibition, % at 14.8 µM; in the data active = inhibition above about 28%
NS3 hel confirm – confirmation of Hepatitis C virus NS3 helicase inhibitors | NS3 helicase DNA unwinding, Cy5 molecular beacon fluorescence | hit rate 31% among 1,600 | inhibition, % at 10.9 µM | AID 1943 | shares compounds with HCV NS3 hel inh;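 active = inhibition above the mean of all tested compounds plus 3 SD, cutoff set per campaign, cut at about 36% in these data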
FID counter trip – intercalator displacement, NS3 helicase counter-screen. shares compounds with HCV NS3 hel inh. DNA fluorescent intercalator displacement, fluorescence. inhibition, % at 7.9 µM. hit rate 4% among 1,600; in the data active = inhibition above about 37%;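 also: higher means more displacement of ethidium bromide from the DNA hairpin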
FID counter DR – displaces fluorescent intercalator from DNA, HCV helicase counter-screen. shares compounds with HCV NS3 hel inh. fluorescent intercalator displacement from DNA, fluorescence. IC50, µM. 120 tested, under 10 active; call rule not given here
A number is an active result; . = inactive; ? = inconclusive; / = no result given.

SMILES	ZTA counter	UBC9 SUMO inh	HCV core dimer	HCV NS3 hel inh	EBNA-1 inh	NS3 hel confirm	FID counter trip	others
CCN(CC)c1ccc(/C=C(\C#N)c2nc(-c3cccs3)c(NC(C)=O)s2)cc1	/	.	/	45.5	/	.	.
CCCCn1c(N)c(N(CC(C)C)C(=O)CC2CCCC2)c(=O)[nH]c1=O	.	/	.	/	.	/	/
CCc1cccc(C)c1NC(=O)CSc1nc2ccncc2[nH]1	.	.	.	.	.	/	/
Cc1cc(-c2csc(NC(=O)c3ccc(S(=O)(=O)N(C)C)cc3)n2)c(C)n1-c1ccccc1	.	.	.	66	.	.	.
COc1cccc(C2C(C#N)=C(N)OC3=C2C(=O)CC(c2ccco2)C3)c1OCc1ccc(F)cc1 (stereo not drawn)	.	.	57	39	.	64	.	FID counter DR=.
COc1cc(OC)c(OC)cc1/C=N/NC(=O)CSc1ccccc1F	.	.	.	.	.	/	/
CN(C)/C=N/c1nc2nccc(-c3ccccn3)n2n1	.	?	.	.	.	/	/
N#CC1=C(N)Oc2ccc3ccc(O)cc3c2C1c1ccsc1 (stereo not drawn)	/	.	/	53.3	/	.	.
CCOC(=O)C1=C(C)NC(C)=C(C(=O)OC)C1c1ccco1 (stereo not drawn)	.	.	.	37	.	.	.
Cc1cc(C)n2nc(SCC(=O)Nc3ccc(F)c(F)c3F)nc2n1	.	/	/	/	/	/	/
O=C(Nc1ccc(Cc2ccncc2)cc1)c1cccc([N+](=O)[O-])c1	.	.	.	.	.	/	/
O=C1CSC(=S)N1/N=C/C=C/c1ccccc1	.	.	53	39	.	.	.
COc1ccc(NC(C)=O)cc1S(=O)(=O)NCCc1ccccn1	.	/	/	/	/	/	/
N#CC1=C(N)SC(N)=C(C#N)C1CCC1CCCCC1	.	.	.	52.8	.	.	.
COc1ccc(/C=C2\N=C(C)OC2=O)cc1OC	.	.	.	38	.	.	.
O=C(O)C(c1ccccc1)N1C(=O)/C(=C\c2ccc(-c3ccc(Br)cc3)o2)SC1=S (stereo not drawn)	/	.	/	.	/	/	/
C#CCOCCOCCOCCNc1nc(N2CCN(C(=O)[C@H](CCCCN)n3cc(CCCC)nn3)CC2)nc(N2CCN(C(=O)[C@H](CCCCN)n3cc(CCC(=O)O)nn3)CC2)n1	.	/	.	/	.	/	/
O=C(CN1CCOc2ccccc21)NC1CCCCCCC1	.	/	.	61.6	.	.	.
O=C(O)/C=C/c1ccc(Cn2ccnc2)cc1	.	/	.	/	.	/	/
Nc1ccc2nc(-c3cccc(-c4nc5ccc(N)cc5[nH]4)n3)[nH]c2c1	.	.	.	.	.	/	/
O=C(NCCCN1CCOCC1)c1nn(-c2ccccc2)c(=O)c2ccccc12	.	/	.	/	.	/	/
COc1ccc(OCC(=O)NC(=O)c2ccccc2OC)c([N+](=O)[O-])c1	.	/	.	/	.	/	/
O=C(NC1CCCCC1)c1nn2c(C(F)(F)F)cc(-c3ccco3)nc2c1Br	.	.	.	.	.	/	/
O=C1C(=C2CCCCC2)SC(=S)N1Cc1ccco1	.	.	.	71.5	.	.	.
O=S(=O)(Nc1nc2ccccc2nc1NCC1CCCO1)c1ccc(F)cc1 (stereo not drawn)	.	.	.	42	.	.	.
SMILES	ZTA counter	UBC9 SUMO inh	HCV core dimer	HCV NS3 hel inh	EBNA-1 inh	NS3 hel confirm	FID counter trip	others
CCOc1ccc(-n2c3nc4ccccc4nc3c3c(=O)n(Cc4ccco4)cnc32)cc1	/	/	/	.	/	/	/
Nc1c(S(=O)(=O)O)cc(NC(=O)c2ccccc2)c2c1C(=O)c1ccccc1C2=O	.	.	.	81	.	66	61
CCN(CC)S(=O)(=O)c1cc(OC)ccc1N=Nc1ccc(O)c2ncccc12	/	.	/	50	/	68	.
COc1ccc(C2=NN(C(=O)CCCC(=O)O)C(c3cn(-c4ccccc4)nc3-c3ccccc3)C2)cc1 (stereo not drawn)	.	/	.	46.2	.	43.1	.
O=C(CN1CCOc2ccccc21)NC1CCN(Cc2ccccc2)CC1	.	.	.	.	.	/	/
CCc1ccc(OCC(=O)NNC(=O)C2CCC2)cc1	.	/	.	/	.	/	/
CC(C)CSc1oc(-c2ccco2)nc1S(=O)(=O)c1ccccc1	.	.	.	40.1	.	.	.
Cc1[nH]nc2c1C(c1ccc(F)cc1)C(C#N)=C(N)O2 (stereo not drawn)	.	.	.	.	.	/	/
COc1ccc(C2=NN(C(=O)CCC(=O)O)C(c3ccc(Br)cc3)C2)cc1 (stereo not drawn)	.	.	.	37.9	.	.	.
COc1ccc(N=C2NC(=O)/C(=C\c3ccco3)S2)cc1	.	62	.	41	.	.	.
Cc1cc(-c2csc(NC(=O)c3ccccc3C(F)(F)F)n2)c(C)n1Cc1ccccc1	.	.	.	50	.	.	.
N#CCC(=O)Nc1ccc(C(=O)NNC(=O)CCN2CCN(c3ccccc3)CC2)cc1	.	/	/	/	/	/	/
O=C(Cc1ccsc1)NNC(=O)c1ccccc1Cl	.	/	.	/	.	/	/
CC(=O)c1sc(NC(=O)c2ccc(COc3ccccc3Cl)o2)nc1C	.	.	.	41.7	.	.	.
Nc1c(N(Cc2ccco2)C(=O)COc2ccccc2F)c(=O)[nH]c(=O)n1Cc1ccccc1	.	/	/	/	/	/	/
COc1cccc(-n2c(C)cc(/C=C3\C(=N)N4N=C(CC(=O)N5CCOCC5)SC4=NC3=O)c2C)c1	.	.	.	.	.	/	/
CCCC(=O)Nc1ccc(-c2csc(N/N=C\c3ccncc3)n2)cc1	.	.	.	38.0	.	.	.
Cn1cccc1Cc1nnc(SCC(=O)NCc2ccco2)n1CCc1ccccc1	.	.	.	36	.	.	.
Nc1nnc(-c2ccco2)s1	.	.	.	.	.	/	/
N#Cc1sc2nc(C3CC3)cc(-c3ccccc3)c2c1N	.	.	.	.	.	/	/
Cc1ccc(NC(=O)COC(=O)c2ccccc2Nc2ccccc2)cc1	.	.	.	.	.	/	/
C=CCNC(=O)c1onc(CS(=O)(=O)c2cc(C)cc(C)c2)c1C(=O)NCC=C	.	/	.	/	.	/	/
COc1ccc(Cc2nnc(NC(=O)c3ccc(F)cc3)s2)cc1OC	.	.	.	47.0	.	.	.
CC(NC(=O)c1cc(-c2ccncc2)nc2ccc(Cl)cc12)C1CCCO1 (stereo not drawn)	.	.	.	.	.	/	/
Cc1occc1-c1nnc(SCC(=O)N2CCCc3ccccc32)n1Cc1ccco1	/	.	/	45.2	/	.	.
CCOc1ccccc1OCCC(=O)OCC(=O)Nc1c(C)nn(-c2ccccc2)c1C	.	/	.	/	.	/	/
O=c1oc(-c2cccs2)nc2sc3c(c12)CCCC3	.	.	.	.	.	/	/

From PubChem
